# Measured values as given in ChEMBL document CHEMBL3244382, “Structural requirements for antileukemic activity among the naturally occurring and semisynthetic maytansinoids” (J Med Chem, 1978).
# Activity calls are given as the source filed them.
# Columns and labels:
# Mus musculus [1] = experiment: Toxicity in PS mouse allografted with mouse P388 cells assessed as change in body weight at 25 ug/kg relative to control; type: organism-based; settings: in vivo, 0.025 mg/kg
# Procedure, shortened: (§1)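 P388 (PS) leukemia in mice, 6 mice per dose group. Weight change is the difference in grams between treated and control animals. Survivors are recorded on toxicity day, normally 4 days after the first injection.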
# Mus musculus [2] = experiment: Toxicity in PS mouse allografted with mouse P388 cells assessed as change in body weight at 50 ug/kg relative to control; type: organism-based; settings: in vivo, 0.05 mg/kg; procedure, shortened: as §1
# P388 [3] = experiment: Antitumor activity against mouse P388 cells allografted in PS mouse assessed as median survival time at 3.1 ug/kg relative to control; type: functional
# Procedure, shortened: (§2)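 P388 leukemia (PS) in mice, six mice started per dose group. Read-out is T/C: median survival time of the treated group divided by that of the untreated control group, expressed as a percent. The NIH protocol counts a compound as active when T/C > 125%.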
# P388 [4] = experiment: Antitumor activity against mouse P388 cells allografted in PS mouse assessed as median survival time at 6.2 ug/kg relative to control; type: functional; procedure, shortened: as §2
# Mus musculus [5] = experiment: Toxicity in PS mouse allografted with mouse P388 cells assessed as survival at 6.2 ug/kg after 4 days; type: organism-based; settings: in vivo, 0.0062 mg/kg, 96 h
# Procedure, shortened: (§3)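 PS (P388) leukemic mice, six started per dose group. Toxicity scored as survivors on the toxicity day over the number of mice started. The toxicity day is normally 4 days after the first injection.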
# Mus musculus [6] = experiment: Toxicity in PS mouse allografted with mouse P388 cells assessed as change in body weight at 3.1 ug/kg relative to control; type: organism-based; settings: in vivo, 0.0031 mg/kg; procedure, shortened: as §1
# P388 [7] = experiment: Antitumor activity against mouse P388 cells allografted in PS mouse assessed as median survival time at 0.2 ug/kg relative to control; type: functional; procedure, shortened: as §2
# Mus musculus [8] = experiment: Toxicity in PS mouse allografted with mouse P388 cells assessed as change in body weight at 0.8 ug/kg relative to control; type: organism-based; settings: in vivo, 0.0008 mg/kg
# Procedure, shortened: (§4)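 PS (P388 leukemia) mice, six per dose group. Toxicity read as the difference in grams between the weights of treated and control animals.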
# Mus musculus [9] = experiment: Toxicity in PS mouse allografted with mouse P388 cells assessed as survival at 0.2 ug/kg after 4 days; type: organism-based; settings: in vivo, 0.0002 mg/kg, 96 h; procedure, shortened: as §3
# P388 [10] = experiment: Antitumor activity against mouse P388 cells allografted in PS mouse assessed as median survival time at 12.5 ug/kg relative to control; type: functional; procedure, shortened: as §2
# Mus musculus [11] = experiment: Toxicity in PS mouse allografted with mouse P388 cells assessed as change in body weight at 6.2 ug/kg relative to control; type: organism-based; settings: in vivo, 0.0062 mg/kg; procedure, shortened: as §1
# Mus musculus [12] = experiment: Toxicity in PS mouse allografted with mouse P388 cells assessed as survival at 25 ug/kg after 4 days; type: organism-based; settings: in vivo, 0.025 mg/kg, 96 h; procedure, shortened: as §3
# Mus musculus [13] = experiment: Toxicity in PS mouse allografted with mouse P388 cells assessed as survival at 0.4 ug/kg after 4 days; type: organism-based; settings: in vivo, 0.0004 mg/kg, 96 h; procedure, shortened: as §3
# Mus musculus [14] = experiment: Toxicity in PS mouse allografted with mouse P388 cells assessed as change in body weight at 0.1 ug/kg relative to control; type: organism-based; settings: in vivo, 0.0001 mg/kg; procedure, shortened: as §4
# Mus musculus [15] = experiment: Toxicity in PS mouse allografted with mouse P388 cells assessed as change in body weight at 12.5 ug/kg relative to control; type: organism-based; settings: in vivo, 0.0125 mg/kg; procedure, shortened: as §1
# Mus musculus [16] = experiment: Toxicity in PS mouse allografted with mouse P388 cells assessed as change in body weight at 0.2 ug/kg relative to control; type: organism-based; settings: in vivo, 0.0002 mg/kg; procedure, shortened: as §4
# Mus musculus [17] = experiment: Toxicity in PS mouse allografted with mouse P388 cells assessed as survival at 1.6 ug/kg after 4 days; type: organism-based; settings: in vivo, 0.0016 mg/kg, 96 h; procedure, shortened: as §3
# P388 [18] = experiment: Antitumor activity against mouse P388 cells allografted in PS mouse assessed as median survival time at 0.8 ug/kg relative to control; type: functional; procedure, shortened: as §2
# Mus musculus [19] = experiment: Toxicity in PS mouse allografted with mouse P388 cells assessed as survival at 0.1 ug/kg after 4 days; type: organism-based; settings: in vivo, 0.0001 mg/kg, 96 h; procedure, shortened: as §3
# Mus musculus [20] = experiment: Toxicity in PS mouse allografted with mouse P388 cells assessed as change in body weight at 1.6 ug/kg relative to control; type: organism-based; settings: in vivo, 0.0016 mg/kg; procedure, shortened: as §1
# Mus musculus [21] = experiment: Toxicity in PS mouse allografted with mouse P388 cells assessed as survival at 3.1 ug/kg after 4 days; type: organism-based; settings: in vivo, 0.0031 mg/kg, 96 h; procedure, shortened: as §3
# Mus musculus [22] = experiment: Toxicity in PS mouse allografted with mouse P388 cells assessed as survival at 12.5 ug/kg after 4 days; type: organism-based; settings: in vivo, 0.0125 mg/kg, 96 h; procedure, shortened: as §3
# P388 [23] = experiment: Antitumor activity against mouse P388 cells allografted in PS mouse assessed as median survival time at 25 ug/kg relative to control; type: functional; procedure, shortened: as §2
# Tubulin (Homo sapiens) = Tubulin (Homo sapiens) (UniProt P68371+Q9H4B7+P0DPH7+P68366+Q13509+Q71U36+P04350+Q3ZCM7+P07437+P68363+Q9BQE3+Q6PEY2+Q13885+Q9BVA1+Q9BUF5); experiment: Inhibition of brain tubulin polymerization (unknown origin) at 37 degC by spectrophotometry
# Mus musculus [24] = experiment: Toxicity in PS mouse allografted with mouse P388 cells assessed as survival at 0.8 ug/kg after 4 days; type: organism-based; settings: in vivo, 0.0008 mg/kg, 96 h; procedure, shortened: as §3
# P388 [25] = experiment: Antitumor activity against mouse P388 cells allografted in PS mouse assessed as median survival time at 0.1 ug/kg relative to control; type: functional; procedure, shortened: as §2
# P388 [26] = experiment: Antitumor activity against mouse P388 cells allografted in PS mouse assessed as median survival time at 0.4 ug/kg relative to control; type: functional; procedure, shortened: as §2
# P388 [27] = experiment: Antitumor activity against mouse P388 cells allografted in PS mouse assessed as median survival time at 50 ug/kg relative to control; type: functional; procedure, shortened: as §2
# Mus musculus [28] = experiment: Toxicity in PS mouse allografted with mouse P388 cells assessed as survival at 50 ug/kg after 4 days; type: organism-based; settings: in vivo, 0.05 mg/kg, 96 h; procedure, shortened: as §3
# Paracentrotus lividus = experiment: Antimitotic activity against sea urchin eggs assessed as drug level causing inhibition of mitosis; type: functional; settings: Egg
# P388 [29] = experiment: Antitumor activity against mouse P388 cells allografted in PS mouse assessed as median survival time at 1.6 ug/kg relative to control; type: functional; procedure, shortened: as §2
# Mus musculus [30] = experiment: Toxicity in PS mouse allografted with mouse P388 cells assessed as change in body weight at 0.4 ug/kg relative to control; type: organism-based; settings: in vivo, 0.0004 mg/kg; procedure, shortened: as §4
# KB = experiment: Cytotoxicity against human KB cells; type: functional; settings: read-out: ED50 (the source's name)
# Mus musculus [31] = experiment: Toxicity in PS mouse allografted with mouse P388 cells assessed as change in body weight at 100 ug/kg relative to control; type: organism-based; settings: in vivo, 0.1 mg/kg; procedure, shortened: as §1
# P388 [32] = experiment: Antitumor activity against mouse P388 cells allografted in PS mouse assessed as median survival time at 100 ug/kg relative to control; type: functional; procedure, shortened: as §2
# Mus musculus [33] = experiment: Toxicity in PS mouse allografted with mouse P388 cells assessed as survival at 100 ug/kg after 4 days; type: organism-based; settings: in vivo, 0.1 mg/kg, 96 h; procedure, shortened: as §3
SMILES,Activity (Mus musculus [1]),Activity (Mus musculus [2]),T/C (P388 [3]),T/C (P388 [4]),Activity (Mus musculus [5]),Activity (Mus musculus [6]),T/C (P388 [7]),Activity (Mus musculus [8]),Activity (Mus musculus [9]),T/C (P388 [10]),Activity (Mus musculus [11]),Activity (Mus musculus [12]),Activity (Mus musculus [13]),Activity (Mus musculus [15]),Activity (Mus musculus [16]),Activity (Mus musculus [17]),T/C (P388 [18]),Activity (Mus musculus [20]),Activity (Mus musculus [21]),Activity (Mus musculus [22]),other results
COc1cc2cc(c1Cl)N(C)C(=O)C[C@H](OC(=O)[C@H](C)N(C)C(=O)CC(C)C)[C@]1(C)O[C@H]1[C@H](C)[C@@H]1C[C@@](O)(NC(=O)O1)[C@H](OC)/C=C/C=C(\C)C2,-0.4 g,-0.5 g,158%,154%,Non-toxic,0.2 g,125%,0.7 g,Non-toxic,187%,0.8 g,Non-toxic,Non-toxic,1.3 g,-0.6 g,Non-toxic,133%,-1.3 g,Non-toxic,Non-toxic,Activity (Mus musculus [14]): 1.4 g; Activity (Mus musculus [19]): Non-toxic; T/C (P388 [23]): 116%; inhibition (Tubulin (Homo sapiens)): Active; Activity (Mus musculus [24]): Non-toxic; T/C (P388 [25]): 120%; T/C (P388 [26]): 125%; T/C (P388 [27]): <80%; Activity (Mus musculus [28]): Non-toxic; Activity (Paracentrotus lividus): 1 ×10⁻⁸ mol/L; T/C (P388 [29]): 154%; Activity (Mus musculus [30]): -1.1 g
CCC(=O)N(C)[C@@H](C)C(=O)O[C@H]1CC(=O)N(C)c2cc(cc(OC)c2Cl)C/C(C)=C/C=C/[C@@H](OC)[C@@]2(O)C[C@H](OC(=O)N2)[C@@H](C)[C@@H]2O[C@@]12C,-2.2 g,-1.2 g,150%,125%,Non-toxic,-0.6 g,120%,-1.1 g,Non-toxic,104%,-2.1 g,Non-toxic,Non-toxic,-1.3 g,-1.1 g,Non-toxic,145%,-1.2 g,Non-toxic,Non-toxic,Activity (Mus musculus [14]): -1.1 g; Activity (Mus musculus [19]): Non-toxic; T/C (P388 [23]): <80%; inhibition (Tubulin (Homo sapiens)): Active; Activity (Mus musculus [24]): Non-toxic; T/C (P388 [25]): 137%; T/C (P388 [26]): 137%; T/C (P388 [27]): <80%; Activity (Mus musculus [28]): Toxic; Activity (Paracentrotus lividus): 1 ×10⁻⁸ mol/L; T/C (P388 [29]): 154%; Activity (Mus musculus [30]): -0.8 g
COc1cc2cc(c1Cl)NC(=O)/C=C/[C@]1(C)O[C@H]1[C@H](C)[C@@H]1C[C@@](O)(NC(=O)O1)[C@H](OC)/C=C/C=C(\C)C2,-0.5 g,-0.3 g,115%,115%,Non-toxic,-0.2 g,100%,-0.1 g,Non-toxic,110%,0.4 g,Non-toxic,Non-toxic,-0.5 g,1 g,Non-toxic,90%,0 g,Non-toxic,Non-toxic,EC50 (KB): 0.019 µg/mL; Activity (Mus musculus [31]): 1.2 g; T/C (P388 [32]): 95%; T/C (P388 [23]): 110%; inhibition (Tubulin (Homo sapiens)): Active; Activity (Mus musculus [24]): Non-toxic; T/C (P388 [26]): 100%; T/C (P388 [27]): 110%; Activity (Mus musculus [33]): Non-toxic; Activity (Mus musculus [28]): Non-toxic; Activity (Paracentrotus lividus): 1 µM; T/C (P388 [29]): 100%; Activity (Mus musculus [30]): 0.1 g
